Laboratory results reported in ChEMBL document CHEMBL4376838, “Discovery of Novel Celastrol Derivatives as Hsp90-Cdc37 Interaction Disruptors with Antitumor Activity” (J Med Chem, 2019).
Activity calls are given as the source filed them. No cut-off for these calls is given here.

Tests used:
[1] = system: A549; test: Antiproliferative activity against human A549 cells assessed as inhibition of cell growth at 0.5 uM incubated for 48 hrs by MTT assay relative to control; format: functional; conditions: A549, 48 h, read-out: GI
[2] = molecular target: T1, Hsp90 co-chaperone Cdc37 (Homo sapiens) (UniProt Q16543); test: Inhibition of Cdc37 in human A549 cells assessed as disruption of HSP90 alpha-Cdc37 interaction by measuring decrease in Cdc37 protein level at 5 uM incubated for 6 hrs by immunoprecipitation based immunoblot analysis; format: cell-based
T1 sequence (whole entry): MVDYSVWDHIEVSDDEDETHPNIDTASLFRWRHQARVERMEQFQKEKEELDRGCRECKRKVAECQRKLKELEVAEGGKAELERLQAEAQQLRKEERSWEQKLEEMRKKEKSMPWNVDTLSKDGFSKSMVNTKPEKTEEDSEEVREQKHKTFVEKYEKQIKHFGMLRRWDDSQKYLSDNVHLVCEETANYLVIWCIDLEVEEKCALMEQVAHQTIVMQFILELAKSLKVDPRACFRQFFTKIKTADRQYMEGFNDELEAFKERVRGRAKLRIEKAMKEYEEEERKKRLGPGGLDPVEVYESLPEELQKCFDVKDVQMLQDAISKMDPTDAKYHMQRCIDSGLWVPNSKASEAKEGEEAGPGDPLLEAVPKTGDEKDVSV
Outline: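 A549 cells (5×10^5 per 6 cm dish) were grown 24 h, then treated with 5 μM compound or DMSO for 6 h. Lysates were immunoprecipitated with Hsp90α antibody, and co-precipitated Cdc37 and Hsp90 were detected by Western blot. Mean ± SD, n = 3.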

[3] = molecular target: T1, Hsp90 co-chaperone Cdc37 (Homo sapiens); test: Binding affinity to full length CDC37 (unknown origin) assessed as reduction in absorption at 440 nm reaching equilibrium within 15 mins at 100 uM by UV absorption analysis; conditions: in the assay text read “within 5 mins” for “within 15 mins”
Outline: (§1)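 Compound (100 μM) mixed with GSH (100 μM), Cdc37 (1.5 μM) or Hsp90 (1.5 μM) in PBS containing 1% DMSO, incubated at 37 °C for 0, 5, 15 and 30 min. UV spectra scanned 200-500 nm, with absorbance at 440 nm compared against the 0 min value (A/A0). Mean ± SD, n = 3.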

[4] = molecular target: T1, Hsp90 co-chaperone Cdc37 (Homo sapiens); test: Binding affinity to Cdc37 in human A549 cells assessed as inhibition of HSP90-Cdc37 interaction by measuring decrease in Akt phosphorylation level incubated for 12 hrs by Western blot analysis; format: cell-based
Outline: (§2)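 A549 cells (5×10^5 per 6 cm dish) were allowed to settle 12 h, then treated with DMSO or compound at the indicated concentrations for 12 h. Lysates were adjusted to 3 mg/ml protein by BCA and resolved on 10% SDS-PAGE, then Western blotted. β-actin or Hsp90 served as the loading control. Three separate experiments, mean ± SD.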

[5] = system: MCF7; test: Antiproliferative activity against human MCF7 cells assessed as inhibition of cell growth incubated for 48 hrs by MTT assay; format: functional, cell-based; conditions: MCF7, 48 h
Outline: (§3)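 MTT read-out. Cells seeded at 5.0 × 10⁴ cells/ml and cultured 24 h, then exposed to the drug over a range of concentrations for 48 h, with matching DMSO as control. MTT (5 mg/ml) added for 4 h, supernatant removed, formazan dissolved in DMSO, OD read at 570 nm. Run in triplicate, mean ± SD (n = 3).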

[6] = system: A549; test: Induction of cell cycle arrest in human A549 cells assessed as accumulation at G1 phase at 0.8 uM incubated for 24 hrs by PI staining based flow cytometric analysis (reference value: 60.14%); format: functional
Outline: (§4)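 A549 cells (4×10^5 per 6 cm dish) were grown 24 h, then exposed to compound (0.2, 0.4, 0.8 μM) or DMSO for 24 h. Cells fixed in 75% ethanol at −20 °C for at least 12 h, treated with RNase A at 37 °C for 30 min, then stained with PI for 15 min in the dark. Analysed by flow cytometry, mean ± SD, n = 3.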

[7] = system: A549; test: Induction of apoptosis in human A549 cells assessed as early apoptotic cells at 0.6 uM incubated for 48 hrs by Annexin V-FITC and PI staining based flow cytometric analysis (reference value: 0.5%); format: functional
[8] = system: A549; test: Induction of cell cycle arrest in human A549 cells assessed as accumulation at G2 phase at 0.4 uM incubated for 24 hrs by PI staining based flow cytometric analysis (reference value: 19.37%); format: functional; outline: as §4
[9] = system: A549; test: Induction of apoptosis in human A549 cells assessed as late apoptotic cells at 0.6 uM incubated for 48 hrs by Annexin V-FITC and PI staining based flow cytometric analysis (reference value: 3.0%); format: functional
[10] = system: A549; test: Induction of cell cycle arrest in human A549 cells assessed as accumulation at S phase at 0.2 uM incubated for 24 hrs by PI staining based flow cytometric analysis (reference value: 27.59%); format: functional; outline: as §4
[11] = system: A549; test: Induction of morphological apoptosis in human A549 cells assessed as increase in cells with nuclear fragmentation at 0.3 to 1.2 uM incubated for 48 hrs by Hoechst 33342 and PI staining based fluorescence microscopic method; format: functional, cell-based
Outline: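 A549 cells (4×10^5 per 6 cm dish) were grown 24 h, then exposed to compound at the indicated concentrations or DMSO for 48 h. After PBS washes, cells were stained with Hoechst 33342 (10 µg/ml) plus PI for 5 min at room temperature in the dark and imaged by fluorescence microscopy for nuclear morphology.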

[12] = system: A549; test: Induction of apoptosis in human A549 cells assessed as viable cells at 0.3 uM incubated for 48 hrs by Annexin V-FITC and PI staining based flow cytometric analysis (reference value: 95.5%); format: functional; conditions: A549, 48 h, read-out: Activity
[13] = molecular target: Heat shock protein HSP 90-alpha (Homo sapiens) (UniProt P07900); test: Binding affinity to full length Hsp90alpha (unknown origin) assessed as reduction in absorption at 440 nm reaching equilibrium within 5 mins at 100 uM by UV absorption analysis; conditions: in the assay text read “within 15 mins” for “within 5 mins”; outline: as §1
[14] = molecular target: T1, Hsp90 co-chaperone Cdc37 (Homo sapiens); test: Binding affinity to Cdc37 in human A549 cells assessed as inhibition of HSP90-Cdc37 interaction by measuring decrease in Bcl2 protein level at 1.25 to 5 uM incubated for 12 hrs by Western blot analysis; format: cell-based; outline: as §2
[15] = system: A549; test: Induction of mitochondrial membrane potential loss in human A549 cells assessed as cells with depolarized mitochondria by measuring increase in J-monomer green fluorescence intensity at 0.2 uM incubated for 24 hrs by JC1 staining based fluorescence microscopic method (reference value: 1.5%); format: functional
[16] = molecular target: T1, Hsp90 co-chaperone Cdc37 (Homo sapiens); test: Binding affinity to Cdc37 in human A549 cells assessed as inhibition of HSP90-Cdc37 interaction by measuring increase in BAX protein level at 1.25 to 5 uM incubated for 12 hrs by Western blot analysis; format: cell-based; outline: as §2
[17] = system: HOS; test: Antiproliferative activity against human HOS cells assessed as inhibition of cell growth incubated for 48 hrs by MTT assay; format: functional, cell-based; outline: as §3
[18] = molecular target: T1, Hsp90 co-chaperone Cdc37 (Homo sapiens); test: Binding affinity to Cdc37 in human A549 cells assessed as inhibition of HSP90-Cdc37 interaction by measuring decrease in CDK4 protein level incubated for 12 hrs by Western blot analysis; format: cell-based; outline: as §2

inhibition [2]: Active
Activity [3]: Active
inhibition [4]: Dose-dependent effect
IC50 [5]: 0.64 µM
Activity [13]: Active
inhibition [14]: Active
inhibition [16]: Active
inhibition [18]: Dose-dependent effect
Structure (SMILES): CC1=C(O)C(=O)C=C2C1=CC=C1[C@@]2(C)CC[C@@]2(C)[C@@H]3C[C@](C)(C(=O)OCCCOC(=O)/C=C(\C#N)c4ccc(F)cc4)CC[C@]3(C)CC[C@]12C
inhibition of growth at 0.5 µM [1]: 65.1%
Activity [6]: 70.49%
Activity [7]: 5.9%
Activity [8]: 16%
Activity [9]: 16.9%
Activity [10]: 26.39%
Activity [11]: Active
viability at 0.3 µM [12]: 85.2%
Activity [15]: 15.7%
IC50 [17]: 0.9 µM
